KDM4C inh = inhibitors of human demethylase GASC-1 KDM4C. Q9H3R0. GST-KDM4C 2-372, H3K9me3 peptide, LANCE TR-FRET. inhibition, % at 12.5 µM. hit rate 0.15% among 96,000;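 active = mean replicate inhibition above about 25%, with at least 55% of replicates also reaching it, limit read from the data, passing the limit was not always enough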
Target sequence (Q9H3R0 2-372 limits assumed): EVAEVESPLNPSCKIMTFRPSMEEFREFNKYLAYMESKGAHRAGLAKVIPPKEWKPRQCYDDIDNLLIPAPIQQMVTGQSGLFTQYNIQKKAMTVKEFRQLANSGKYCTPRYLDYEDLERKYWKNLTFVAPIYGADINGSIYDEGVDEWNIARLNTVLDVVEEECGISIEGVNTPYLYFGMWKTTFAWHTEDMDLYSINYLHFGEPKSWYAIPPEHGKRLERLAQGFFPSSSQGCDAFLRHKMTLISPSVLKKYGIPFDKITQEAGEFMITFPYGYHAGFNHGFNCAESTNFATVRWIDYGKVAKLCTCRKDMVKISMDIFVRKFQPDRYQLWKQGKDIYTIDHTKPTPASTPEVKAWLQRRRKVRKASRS
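reagent = H3K9me3 peptide substrate, Fe(II), 2-oxoglutarate | system = GST-tagged GASC-1 (JMJD2C) catalytic fragment, aa 2-372 | amount = enzyme final amount 10 nM | read-out = Fall in 671/618 emission ratio as inhibition | medium = HEPES buffer, pH 7.5, plus ascorbate | schedule = 30 min reaction, 60 min detection, RT | measured by = LANCE TR-FRET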
IDH1 mut inh = IDH1 R132H (human) inhibition | hit rate 0.18% among 70,000 | inhibition, % at 10 µM | O75874 | IDH1 R132H reductase, diaphorase/resazurin fluorescence, 60 min; in the data active = inhibition above about 34%
Tcruzi prolif = inhibitors of T. cruzi proliferation; T. cruzi beta-gal in NIH3T3, GalScreen luminescence, 90 h; inhibition, % at 8.34 µM; hit rate 5.9% among 77,000;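 active = mean inhibition above about 93%, with at least 55% of replicates each passing it, limit read from the data, passing the limit was not always enough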
Hits are given with their value; . = inactive; / = not tested or not shown. This excerpt belongs to a sample that is enriched for hits.

SMILES	KDM4C inh	IDH1 mut inh	Tcruzi prolif
CC(C)C#Cc1ccc2c(c1)O[C@@H](CN(C)C(=O)C1CCCCC1)[C@H](C)CN([C@@H](C)CO)S2(=O)=O	.	/	.
COCC#Cc1ccc2c(c1)O[C@@H](CN(C)CC1CCOCC1)[C@@H](C)CN([C@H](C)CO)S2(=O)=O	.	/	.
COCC(=O)Nc1ccc2c(c1)OC[C@H](C)N(C(=O)NC(C)C)C[C@@H](C)[C@H](OC)CN(C)C2=O	.	.	.
CC(C)CC#Cc1ccc2c(c1)O[C@H](CN(C)C(=O)NC(C)C)[C@@H](C)CN([C@H](C)CO)S2(=O)=O	.	.	.
O=C(N[C@H]1CC[C@H](CCNS(=O)(=O)Cc2ccccc2)O[C@H]1CO)c1ccc2c(c1)OCO2	35	.	.
COc1cccc(NC(=O)N(C)C[C@H]2Oc3cc(C#Cc4ccccc4)ccc3S(=O)(=O)N([C@@H](C)CO)C[C@H]2C)c1	.	.	120
COc1ccc(-n2c(SCC(=O)c3cccc([N+](=O)[O-])c3)nnc2-c2ccc(Cl)cc2)cc1	/	.	/
CC(=O)c1ccc(NC(=O)CCCC(=O)O)cc1	/	.	/
COC(=O)C[C@@H]1C[C@@H]2c3cc(NC(=O)Nc4ccccc4F)ccc3O[C@@H]2[C@@H](CO)O1	41	81	.
C[C@@H]1CN([C@H](C)CO)S(=O)(=O)c2ccc(-c3ccccc3F)cc2O[C@@H]1CN(C)C	.	.	.
O=C(CCCCC(=O)N/N=C/c1cc(O)ccc1O)NO	/	88	/
COc1ccc(S(=O)(=O)N(C)C[C@@H]2Oc3cc(C4=CCCC4)ccc3S(=O)(=O)N([C@H](C)CO)C[C@H]2C)cc1	.	.	.
CC(=O)OC/C(=C\COc1cc(=O)oc2cccc(C)c12)CCC=C(C)C	/	.	/
C[C@@H](O)C#Cc1ccc2c(c1)O[C@@H](CN(C)Cc1cncnc1)[C@@H](C)CN([C@@H](C)CO)S2(=O)=O	36	34	.
CCn1c(SCC(=O)Nc2ccc(Cl)cc2Cl)nnc1-c1ccc(Cl)c(Cl)c1	/	.	/
Cc1noc(C)c1S(=O)(=O)N(C)C[C@H]1Oc2ccc(NS(=O)(=O)c3ccccc3)cc2CC(=O)N([C@H](C)CO)C[C@@H]1C	45	.	.
COCCNC(=O)C[C@H]1C[C@H]2c3cc(NC(=O)c4ccc5c(c4)OCO5)ccc3O[C@H]2[C@@H](CO)O1	54	.	/
COc1ccc(NC(=O)N(C)C[C@H]2Oc3ccc(NC(=O)Nc4ccccc4)cc3CC(=O)N([C@H](C)CO)C[C@@H]2C)cc1	42	.	.
O=C(Nc1ccc2c(c1)[C@@H]1C[C@H](CC(=O)N3CCc4ccccc4C3)O[C@@H](CO)[C@@H]1O2)Nc1ccccc1F	.	.	/
COc1ccc(C#Cc2ccc([C@@H]3[C@@H](CO)N4CCCCN(Cc5ccccc5F)C[C@@H]34)cc2)cc1	.	/	.
C[C@@H]1CN([C@@H](C)CO)C(=O)Cc2cc(NC(=O)Nc3ccc(F)cc3)ccc2O[C@H]1CN(C)Cc1ccncc1	.	34	.
CC1(C)CC[C@]2(C(=O)O[C@@H]3O[C@H](CO)[C@@H](O)[C@H](O)[C@H]3O)CC[C@]3(C)C(=CCC4[C@@]5(C)C[C@@H](O)[C@H](O)[C@@](C)(COC(=O)c6cc(O)c(O)c(O)c6)C5[C@H](O)C[C@]43C)[C@@H]2C1 (stereo partly specified)	/	.	/
C[C@H](CO)N1C[C@H](C)[C@@H](CN(C)C)OCCCC[C@H](C)Oc2ccc(NC(=O)Nc3ccc(F)cc3)cc2C1=O	.	.	.
Cc1cc(Cl)ccc1OC(C)C(=O)Nc1cccc(C(=O)O)c1 (stereo unspecified)	/	.	/
C[C@H](CO)N1C[C@H](C)[C@H](CN(C)S(=O)(=O)c2cccc(F)c2)Oc2ncc(-c3cccc(C(F)(F)F)c3)cc2C1=O	.	.	.
SMILES	KDM4C inh	IDH1 mut inh	Tcruzi prolif
COc1ccc(-c2cc(C(F)(F)F)nc(SCC(=O)Nc3ccc(Cl)cc3Cl)n2)cc1	/	.	/
CCCNC(=O)N(C)C[C@@H]1Oc2cc(-c3cccnc3)ccc2S(=O)(=O)N([C@@H](C)CO)C[C@@H]1C	30	.	.
C[C@@H]1CCCCO[C@H](CN(C)C(=O)Nc2ccccc2)[C@@H](C)CN([C@@H](C)CO)C(=O)c2cc(NS(=O)(=O)c3ccc(Cl)cc3)ccc2O1	.	/	.
CO[C@@H]1CN(C)C(=O)c2ccc(NC(=O)C3CCCCC3)cc2OC[C@@H](C)N(C(=O)c2ccccc2)C[C@H]1C	.	.	.
CCCNC(=O)C[C@H]1C[C@H]2c3cc(N(C)C)ccc3O[C@H]2[C@H](CO)O1	49	/	/
CN(C)C(=O)C[C@@H]1C[C@@H]2c3cc(NC(=O)Nc4ccccc4F)ccc3O[C@@H]2[C@@H](CO)O1	36	39	.
C/C=C/c1ccc2c(c1)O[C@H](CN(C)S(=O)(=O)c1ccc(F)cc1)[C@H](C)CN([C@@H](C)CO)S2(=O)=O	.	.	/
Cn1c(=O)c2c(nc(NCc3cccnc3)n2Cc2c(F)cccc2Cl)n(C)c1=O	/	.	/
CCC(=O)N1CCCCN2[C@H](C1)[C@@H](c1ccc(C#Cc3ccccc3)cc1)[C@@H]2CO	.	/	.
C[C@@H]1CN([C@@H](C)CO)S(=O)(=O)c2ccc(C3=CCCCC3)cc2O[C@@H]1CN(C)Cc1cccnc1	.	38	/
Cc1cc(N(CC(=O)Nc2cccc(C)c2C)S(C)(=O)=O)ccc1Br	/	.	/
COc1ccc(-c2cnc3c(c2)C(=O)N([C@@H](C)CO)C[C@H](C)[C@@H](CN(C)C(=O)Cc2ccncc2)O3)cc1	.	41	.
C[C@H](CO)N1C[C@H](C)[C@H](CN(C)C(=O)NC2CCCCC2)Oc2ncc(Br)cc2C1=O	.	35	.
CC(=O)c1cccc(NC(=O)COc2ccccc2C(=O)Nc2ccccc2C#N)c1	/	.	/
O=C(CCc1ccc(O)cc1)CC(O)CCc1ccc(O)c(O)c1 (stereo unspecified)	/	54	/
COCCNC(=O)C[C@@H]1C[C@H]2c3cc(N(C)C)ccc3O[C@H]2[C@H](CO)O1	39	.	/
Cc1ccc(OCC(=O)Nc2ncccc2C)cc1	/	.	/
COc1ccc(C#Cc2ccc([C@@H]3[C@@H](CO)N4CCCCN(C(=O)Nc5cccc(F)c5)C[C@H]34)cc2)cc1	.	/	.
C[C@@H]1CN([C@@H](C)CO)C(=O)c2c(c3ccccc3n2C)-c2ccccc2CO[C@@H]1CN(C)Cc1ccncc1	.	47	.
OC[C@@H]1[C@H](c2ccc(-c3cccnc3)cc2)[C@@H]2CN(Cc3ccccn3)CCCCN12	.	/	.
Cc1cc(C)c(C)c(S(=O)(=O)NCC(=O)Nc2ccc3c(c2)OCCO3)c1C	/	.	/
Cc1ccc(S(=O)(=O)N2CC[C@H]3[C@@H](CO)N(C)c4ccc(C#Cc5cccnc5)cc4[C@H]32)cc1	.	/	.
N#C[C@@H]1[C@@H](c2ccc(-c3ccccc3F)cc2)[C@H](CO)N1C(=O)Cc1ccccc1	.	/	.
CC(C)CC#Cc1ccc2c(c1)O[C@@H](CN(C)C(=O)c1cccnc1)[C@@H](C)CN([C@@H](C)CO)S2(=O)=O	47	39	.
Cc1ccc(C)c(N(CC(=O)Nc2ccc(I)cc2)S(C)(=O)=O)c1	/	.	/
SMILES	KDM4C inh	IDH1 mut inh	Tcruzi prolif
CC(C)(CO)NCc1ccc(-c2ccccc2)o1	/	.	/
COc1cccc(NC(=O)N(C)C[C@@H]2Oc3cc(C#Cc4ccccc4)ccc3S(=O)(=O)N([C@@H](C)CO)C[C@H]2C)c1	.	/	125
O=C(CSc1nc(-c2ccccc2)c(-c2ccccc2)[nH]1)Nc1ccccc1F	/	.	/
C[C@H]1CN([C@@H](C)CO)C(=O)c2cc(NC(=O)CCC(F)(F)F)ccc2O[C@H]1CN(C)CC1CCCCC1	.	.	.
COc1cccc(-c2nnc(SCC(=O)Nc3cccc(Cl)c3)n2C)c1	/	.	/
C[C@H]1CN([C@@H](C)CO)S(=O)(=O)c2ccc(C#CC3CCCCC3)cc2O[C@H]1CN(C)Cc1cccnc1	.	/	.
COC(=O)/C=C/c1cc(O)ccc1O	/	89	/
CCOC(=O)c1c(NC(=O)C(C)n2nc([N+](=O)[O-])c(Br)c2C)sc2c1CCC2 (stereo unspecified)	/	.	/
O=C(c1c[nH]c2ccccc12)C(O)C(c1ccccc1)N1CCCCC1 (stereo unspecified)	/	.	/

Compound activity (PubChem BioAssay)
